Tests used:
[1] = system: Ba/F3 cells FLT3- ITD; test: Antiproliferative assay in Ba/F3 cells transfected with FLT3 variants; format: cell-based, mouse; details: for IC50: Mus musculus, BaF3
[2] = system: Ba/F3 cells FLT3 D835Y; test: as above; format: cell-based; details: Mus musculus, BaF3
[3] = system: Ba/F3 cells FLT3-ITD + D835Y; test: as above; format: cell-based; details: Mus musculus, BaF3
[4] = system: Ba/F3 cells FLT3-ITD + F691L; test: as above; format: cell-based; details: Mus musculus, BaF3
[5] = system: relapsed or refractory FLT3-mutated AML; details: FLT3 inhibitor-naïve patients with relapsed or refractory FLT3-mutated AML; cited from earlier work
[6] = biological target: ERBB (Homo sapiens, UniProt P04626); test: RBC enzymatic assay, ATP at Km; format: biochemical
How it was run: (§1)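 Recombinant kinases were assayed with ATP at each kinase's Km, and IC50 values were determined.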

[7] = system: phosphorylation of FLT3; test: Western blot analysis of kinase inhibition; format: cell-based; details: Fig. 2B
How it was run: (§2)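 Cells were exposed to vehicle DMSO or a concentration range of test compound for 1 or 24 h, then lysed. Blots were probed for total and phosphorylated FLT3 (pY589/591), STAT5 (pY694) and ERK1/2 (pT202/204). Images are representative of 3 biological repeats.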

[8] = Phase I trial tolerability; format: in vivo, patients with AML and MDS/MPN; details: doses that yield plasma concentrations up to 1 μmol/L
[9] = biological target: FLT3-ITD (Homo sapiens, UniProt P36888); test: RBC enzymatic assay, ATP at Km; format: biochemical
How it was run: as §1

[10] = system: MOLM-13; test: Antiproliferative assay; format: cell-based; details: Homo sapiens, MOLM-13, 72 h, read-out: Mean IC50
How it was run: (§3)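 Human AML lines from ATCC or DSMZ, STR-authenticated, mycoplasma-tested every 2 months and grown in source-recommended medium. Cells were exposed in four replicates to increasing concentrations of test compound for 72 h. Proliferation was read with the CellTiter 96 AQueous One (MTS) reagent.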

[11] = biological target: hERG potassium ion channel (Homo sapiens, UniProt Q12809); test: hERG inhibition
[12] = system: HEL92.1.7; test: Antiproliferative assay; format: cell-based; details: Homo sapiens, HEL 92.1.7, 72 h, read-out: Mean IC50
How it was run: as §3

[13] = biological target: FLT3 ITD/F691L (Homo sapiens, UniProt P36888, F691L/ITD); test: DiscoverX KINOMEscan competition binding
[14] = system: samples from patients with MDS/MPN; test: Ex vivo cell viability assay; format: cell-based; details: Homo sapiens, read-out: median IC50
How it was run: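 Freshly isolated patient mononuclear cells (peripheral blood or bone marrow) were plated at 10,000 cells/well. They were given a seven-point, 3-fold dilution series from 10 to 0.0137 µmol/L, made from DMSO stocks, and incubated 3 days. Growth was read by MTS; absorbance was background-subtracted and normalised to untreated wells. IC50 was obtained per sample and the median taken.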

[15] = system: primary mononuclear cells from patients with AML; test: Ex vivo cell viability assay; format: cell-based; details: Homo sapiens, read-out: median IC50, 186 primary samples from patients with AML
[16] = biological target: FLT3 D833Q (TKD) (Homo sapiens, UniProt P36888); test: DiscoverX KINOMEscan competition binding
[17] = system: FLT3-mutant AML cell lines and the PDGFR-α mutant EOL-1 cell line; test: Apoptosis by PARP cleavage; format: cell-based, human; details: all 3 FLT3-mutant AML cell lines and EOL-1
How it was run: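 Cells were treated with DMSO vehicle or test compound for 1 or 24 h, then lysed. Apoptosis was assessed by Western blot for PARP cleavage.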

[18] = system: phosphorylation of STAT5; test: Western blot analysis of kinase inhibition; format: cell-based; details: Fig. 2B
How it was run: as §2

[19] = biological target: CYP3A4 (Homo sapiens, UniProt P08684); test: Metabolism studies; format: in vitro ADME
[20] = system: MV4–11 FLT3-ITD xenograft; test: MV4–11 subcutaneous xenograft study; format: in vivo, BALB/c nu/nu mice
[21] = biological target: CYP3A5 (Homo sapiens, UniProt P20815); test: Metabolism studies; format: in vitro ADME
[22] = system: phosphorylation of ERK1/2; test: Western blot analysis of kinase inhibition; format: cell-based; details: Fig. 2B
How it was run: as §2

[23] = biological target: FLT3– ITD (Homo sapiens, UniProt P36888, ITD); test: DiscoverX KINOMEscan competition binding
[24] = biological target: TEC (Homo sapiens, UniProt P42680); test: RBC enzymatic assay, ATP at Km; format: biochemical
How it was run: as §1

[25] = 28-day GLP repeat-dose toxicology study; format: in vivo; details: dogs, up to highest dose tested of 600 mg/kg orally
[26] = biological target: FLT3 (Homo sapiens, UniProt P36888); test: Plasma inhibition assay; details: phase I doses yielding plasma concentrations up to 1 μmol/L
[27] = system: THP-1; test: Antiproliferative assay; format: cell-based; details: Homo sapiens, THP-1, 72 h, read-out: Mean IC50
How it was run: as §3

[28] = system: EOL-1; test: Antiproliferative assay; format: cell-based; details: Homo sapiens, EOL1, 72 h, read-out: Mean IC50
How it was run: as §3

[29] = Cardiovascular study in dogs; format: in vivo

FLT3-ITD, sequence (P36888 564-993, change not shown): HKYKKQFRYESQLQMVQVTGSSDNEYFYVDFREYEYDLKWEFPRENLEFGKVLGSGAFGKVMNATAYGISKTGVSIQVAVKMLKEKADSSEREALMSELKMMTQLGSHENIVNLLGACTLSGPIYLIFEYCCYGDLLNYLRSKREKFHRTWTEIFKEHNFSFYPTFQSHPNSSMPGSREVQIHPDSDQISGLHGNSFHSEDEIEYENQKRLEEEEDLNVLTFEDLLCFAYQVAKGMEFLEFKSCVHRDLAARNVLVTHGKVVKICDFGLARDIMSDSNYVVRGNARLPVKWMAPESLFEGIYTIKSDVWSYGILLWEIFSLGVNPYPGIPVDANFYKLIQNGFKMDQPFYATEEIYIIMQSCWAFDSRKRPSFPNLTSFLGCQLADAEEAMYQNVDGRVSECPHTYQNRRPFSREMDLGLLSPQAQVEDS
FLT3– ITD, sequence (P36888 564-993, change not shown): as above
TEC, sequence (P42680 whole entry): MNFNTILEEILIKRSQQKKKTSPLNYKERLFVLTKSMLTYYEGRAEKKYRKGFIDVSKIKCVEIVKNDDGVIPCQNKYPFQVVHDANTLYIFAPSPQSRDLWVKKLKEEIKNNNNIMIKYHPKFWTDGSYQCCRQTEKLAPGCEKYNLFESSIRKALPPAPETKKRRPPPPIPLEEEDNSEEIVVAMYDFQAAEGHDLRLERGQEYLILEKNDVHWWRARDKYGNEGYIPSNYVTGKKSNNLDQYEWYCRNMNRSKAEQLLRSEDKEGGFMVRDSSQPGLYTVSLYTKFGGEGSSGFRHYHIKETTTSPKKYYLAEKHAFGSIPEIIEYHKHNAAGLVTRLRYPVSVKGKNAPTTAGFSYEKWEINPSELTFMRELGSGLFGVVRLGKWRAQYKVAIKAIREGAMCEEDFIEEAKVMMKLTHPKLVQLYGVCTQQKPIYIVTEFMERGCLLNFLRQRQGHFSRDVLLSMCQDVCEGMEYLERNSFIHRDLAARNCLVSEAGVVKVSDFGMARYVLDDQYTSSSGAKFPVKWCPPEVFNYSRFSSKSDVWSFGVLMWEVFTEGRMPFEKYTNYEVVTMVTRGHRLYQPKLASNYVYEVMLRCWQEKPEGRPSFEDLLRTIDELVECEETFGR
ERBB, sequence (P04626 23-1255): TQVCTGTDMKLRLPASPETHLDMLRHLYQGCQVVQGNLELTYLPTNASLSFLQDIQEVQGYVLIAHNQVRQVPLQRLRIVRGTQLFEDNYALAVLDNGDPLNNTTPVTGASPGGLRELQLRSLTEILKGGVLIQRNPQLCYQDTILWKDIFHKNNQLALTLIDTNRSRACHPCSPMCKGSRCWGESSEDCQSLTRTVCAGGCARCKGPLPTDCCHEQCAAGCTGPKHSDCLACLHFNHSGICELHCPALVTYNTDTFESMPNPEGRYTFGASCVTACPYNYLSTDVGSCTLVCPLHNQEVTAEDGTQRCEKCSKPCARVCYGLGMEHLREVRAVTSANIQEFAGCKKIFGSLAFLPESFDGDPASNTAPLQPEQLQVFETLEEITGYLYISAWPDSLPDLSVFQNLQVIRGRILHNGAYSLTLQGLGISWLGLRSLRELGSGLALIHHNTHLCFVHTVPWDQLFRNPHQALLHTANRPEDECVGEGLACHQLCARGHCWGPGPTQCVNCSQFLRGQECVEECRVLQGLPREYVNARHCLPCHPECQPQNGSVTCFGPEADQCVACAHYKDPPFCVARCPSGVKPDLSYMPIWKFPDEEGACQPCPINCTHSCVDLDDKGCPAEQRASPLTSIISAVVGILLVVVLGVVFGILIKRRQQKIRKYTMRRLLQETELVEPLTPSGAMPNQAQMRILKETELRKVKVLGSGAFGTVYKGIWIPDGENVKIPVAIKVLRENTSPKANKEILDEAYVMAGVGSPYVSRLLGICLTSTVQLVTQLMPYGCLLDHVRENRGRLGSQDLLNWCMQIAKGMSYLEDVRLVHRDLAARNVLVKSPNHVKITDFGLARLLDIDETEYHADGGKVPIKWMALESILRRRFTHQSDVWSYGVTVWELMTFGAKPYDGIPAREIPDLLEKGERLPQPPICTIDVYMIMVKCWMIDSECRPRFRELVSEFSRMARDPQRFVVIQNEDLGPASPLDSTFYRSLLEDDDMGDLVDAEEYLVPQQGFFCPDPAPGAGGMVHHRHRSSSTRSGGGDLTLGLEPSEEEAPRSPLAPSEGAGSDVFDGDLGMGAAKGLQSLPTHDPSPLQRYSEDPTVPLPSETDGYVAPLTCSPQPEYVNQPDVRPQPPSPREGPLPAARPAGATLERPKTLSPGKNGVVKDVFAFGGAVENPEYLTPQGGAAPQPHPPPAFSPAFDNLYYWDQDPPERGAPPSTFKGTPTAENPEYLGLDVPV
CYP3A5, sequence (P20815 whole entry): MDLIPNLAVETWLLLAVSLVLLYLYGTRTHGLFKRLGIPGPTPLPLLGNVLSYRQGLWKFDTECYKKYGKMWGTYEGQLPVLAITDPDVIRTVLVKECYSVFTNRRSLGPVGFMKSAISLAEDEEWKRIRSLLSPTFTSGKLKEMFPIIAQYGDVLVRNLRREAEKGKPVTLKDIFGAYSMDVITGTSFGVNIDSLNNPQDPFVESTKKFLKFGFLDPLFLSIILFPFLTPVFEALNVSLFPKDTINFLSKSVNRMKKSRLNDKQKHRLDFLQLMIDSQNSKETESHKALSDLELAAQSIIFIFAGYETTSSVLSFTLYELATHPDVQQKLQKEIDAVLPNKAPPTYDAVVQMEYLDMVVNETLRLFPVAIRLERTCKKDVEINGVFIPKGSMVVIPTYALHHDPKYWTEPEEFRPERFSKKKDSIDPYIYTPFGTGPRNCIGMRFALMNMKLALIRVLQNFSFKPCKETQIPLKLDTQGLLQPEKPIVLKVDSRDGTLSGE
hERG potassium ion channel, sequence (Q12809 whole entry): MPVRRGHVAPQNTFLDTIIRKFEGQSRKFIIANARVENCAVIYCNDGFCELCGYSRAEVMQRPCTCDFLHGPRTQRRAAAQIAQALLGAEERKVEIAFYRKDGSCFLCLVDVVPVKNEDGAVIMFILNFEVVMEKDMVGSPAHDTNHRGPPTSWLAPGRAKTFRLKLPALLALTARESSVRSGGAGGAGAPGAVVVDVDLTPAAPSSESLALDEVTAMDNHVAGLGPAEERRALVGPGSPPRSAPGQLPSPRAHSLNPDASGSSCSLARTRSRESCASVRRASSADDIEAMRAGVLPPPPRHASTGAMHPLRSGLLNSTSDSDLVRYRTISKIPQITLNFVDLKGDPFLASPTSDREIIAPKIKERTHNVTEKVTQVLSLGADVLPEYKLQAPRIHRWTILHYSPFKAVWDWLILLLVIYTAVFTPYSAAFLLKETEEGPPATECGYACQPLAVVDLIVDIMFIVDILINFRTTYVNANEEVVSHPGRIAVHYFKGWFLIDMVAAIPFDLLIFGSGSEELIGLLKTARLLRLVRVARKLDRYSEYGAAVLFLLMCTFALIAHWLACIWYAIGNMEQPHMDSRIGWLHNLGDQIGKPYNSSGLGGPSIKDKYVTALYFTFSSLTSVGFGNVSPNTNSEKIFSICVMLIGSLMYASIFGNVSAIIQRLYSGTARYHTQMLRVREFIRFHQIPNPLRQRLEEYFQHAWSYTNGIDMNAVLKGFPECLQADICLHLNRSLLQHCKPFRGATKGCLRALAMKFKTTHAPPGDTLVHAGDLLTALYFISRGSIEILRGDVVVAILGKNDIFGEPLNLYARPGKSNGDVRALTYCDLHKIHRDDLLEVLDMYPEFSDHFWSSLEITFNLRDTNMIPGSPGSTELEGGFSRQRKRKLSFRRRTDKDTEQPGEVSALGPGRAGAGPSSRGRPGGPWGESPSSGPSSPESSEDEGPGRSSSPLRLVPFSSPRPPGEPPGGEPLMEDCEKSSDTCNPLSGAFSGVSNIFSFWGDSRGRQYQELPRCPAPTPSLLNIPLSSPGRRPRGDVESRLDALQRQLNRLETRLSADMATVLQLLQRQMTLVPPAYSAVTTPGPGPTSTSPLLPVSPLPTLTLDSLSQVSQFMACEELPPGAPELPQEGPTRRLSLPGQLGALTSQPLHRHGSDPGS
CYP3A4, sequence (P08684 whole entry): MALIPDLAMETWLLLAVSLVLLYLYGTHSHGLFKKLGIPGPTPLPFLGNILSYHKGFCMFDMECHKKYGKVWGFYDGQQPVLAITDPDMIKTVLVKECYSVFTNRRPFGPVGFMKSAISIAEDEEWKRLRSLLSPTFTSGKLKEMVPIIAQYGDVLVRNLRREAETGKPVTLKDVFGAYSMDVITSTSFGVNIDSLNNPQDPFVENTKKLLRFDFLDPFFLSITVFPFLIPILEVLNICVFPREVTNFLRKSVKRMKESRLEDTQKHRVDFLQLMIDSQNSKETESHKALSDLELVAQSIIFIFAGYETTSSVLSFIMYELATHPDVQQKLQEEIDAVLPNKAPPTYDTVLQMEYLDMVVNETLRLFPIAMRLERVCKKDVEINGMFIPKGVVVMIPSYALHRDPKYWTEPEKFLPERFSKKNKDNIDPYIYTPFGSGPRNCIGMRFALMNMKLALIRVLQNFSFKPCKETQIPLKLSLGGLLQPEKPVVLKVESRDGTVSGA
FLT3 D833Q (TKD), sequence (P36888 610-943, stated change not applied): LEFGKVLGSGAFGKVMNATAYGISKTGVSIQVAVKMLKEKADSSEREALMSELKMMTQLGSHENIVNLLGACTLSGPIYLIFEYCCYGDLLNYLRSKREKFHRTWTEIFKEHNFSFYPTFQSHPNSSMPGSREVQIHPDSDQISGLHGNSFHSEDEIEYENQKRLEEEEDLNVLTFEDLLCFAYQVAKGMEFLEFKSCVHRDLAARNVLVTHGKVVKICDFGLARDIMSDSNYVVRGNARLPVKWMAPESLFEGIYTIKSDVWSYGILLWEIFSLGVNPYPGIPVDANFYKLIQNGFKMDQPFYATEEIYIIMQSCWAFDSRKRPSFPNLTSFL
FLT3 ITD/F691L, sequence (P36888 564-993 F691L): as the sequence (P36888 564-993, change not shown) above, with F128L counted along it

CC1(COc2ccc3c(c2)ncn3-c2ccc3cccc(N4CCC(N)CC4)c3n2)COC1 [Crenolanib, crenolanib]
IC50 [1]: 38 ± 8 nM | IC50 [2]: 831 ± 195 nM | IC50 [3]: 37 ± 13 nM | IC50 [4]: 286 ± 9 nM

CCc1nc(C(N)=O)c(Nc2ccc(N3CCC(N4CCN(C)CC4)CC3)c(OC)c2)nc1NC1CCOCC1 [Gilteritinib, gilteritinib]
event-free survival [5]: 2.8 months | response rate [5]: 34% | IC50 [1]: 28 ± 2 nM | IC50 [2]: 521 ± 68 nM | IC50 [3]: 9 ± 5 nM | IC50 [4]: 96 ± 6 nM

Cc1cnc(-c2ccc(-c3ccc(NC(=O)Nc4c(F)cc(F)cc4F)cc3F)c3c2C(=O)NC3)[nH]1 [luxeptinib, Luxeptinib]
IC50 [6]: > 1000 nM | phosphorylation of FLT3 [7]: potently reduces the phosphorylation | tolerability in phase I trial [8]: generally well tolerated | fold more potent than quizartinib ([1]; FLT3-ITD in the Ba/F3 system): 4 fold | IC50 [1]: 1 ± 0.2 nM | IC50 ([9]; FLT3-ITD, recombinant kinase with ATP concentration at the Km): 0.8 nM | fold lower inhibitory concentration for recombinant FLT-ITD than WT FLT3 ([9]; recombinant kinases): 10 fold | IC50 [10]: 0.395 nM | inhibition of hERG potassium ion channel [11]: did not inhibit | IC50 [12]: 4690 nM | Kd [13]: 16 nM | IC50 [14]: < 200 nM | IC50 [15]: 94.5 nM | IC50 [2]: 6 ± 0.4 nM | Kd [16]: 6.4 nM | concentration inducing apoptosis (PARP cleavage) [17]: ≤ 5 nmol/L | phosphorylation of downstream STAT5 [18]: reduces the phosphorylation | involvement of CYP3A4 in metabolism [19]: involved in the metabolism | IC50 [3]: 22 ± 9 nM | mice with tumor growth completely suppressed out to 120 days ([20]; 300 mg/kg twice a day, oral gavage, 28 days): 10 of 11 | weight loss or clinically apparent adverse events ([20]; doses up to 300 mg/kg twice a day, mice): No weight loss or clinically apparent adverse events | Inhibition of tumor growth ([20]; lowest dose of 20 mg/kg/day, oral, 28 days): apparent | response of regrown tumors to second 28-day treatment ([20]; re-treatment at 300 mg/kg twice a day, 100 and 300 mg/kg groups): All tumors that regrew in these two groups responded | involvement of CYP3A5 in metabolism [21]: involved in the metabolism | phosphorylation of downstream ERK1/2 [22]: reduces the phosphorylation | Kd [23]: 3.1 nM | IC50 [24]: 139 nM | hematologic, cardiovascular or other organ toxicities [25]: No hematologic, cardiovascular or other organ toxicities were observed | IC50 [4]: 9 ± 1 nM | inhibition of FLT3 in a plasma inhibition assay [26]: almost complete inhibition | IC50 [27]: 2970 nM | IC50 [28]: 0.045 nM | effect on QTc or any other parameter of heart function [29]: no effect

Reference: publication PMC9256809 (Molecular Cancer Therapeutics, 2022)
